Source: PubChem BioAssay
Only some compounds are listed: those with a hit (about 3.1% of all), similar ones and a draw of the others.
KCNQ1 pot = potentiates or activates the human KCNQ1 potassium channel; P51787; AID 2648; B-score at 10 µM; CHO-K1 KCNQ1, thallium flux FluxOR fluorescence; hits give high values; 310,000 tested, 0.35% active;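 active = fluorescence ratio B-score, a plate-corrected score, at least three library SD, with initial intensity B-score within 5 SD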
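assay system = KCNQ1-transfected CHO-K1 cells | medium = assay buffer with matched DMSO | probe or stimulus = depolarizing K+/Tl+ stimulus, K2SO4 and Tl2SO4 each 12.5 mM in 5x stock | dosing = single dose | incubation = dye 90 min, compound 20 min, room temperature | detection = kinetic FluxOR fluorescence, 10 s baseline plus 110 s post-stimulus | evaluation = ratio B score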
KCNK3 block = human KCNK3 channel inhibition, primary screen; CHO-KCNK3 thallium flux, FluxOR fluorescence; hits give low values; 340,000 tested, 0.84% active; O14649; AID 602410; B-score at 10 µM;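 active = B-score under library mean minus 4 SD, starting fluorescence ratio at most library mean plus 5 SD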;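 also: more negative B-score means stronger inhibition of thallium flux through KCNK3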
Target sequence (O14649 whole entry, looked up): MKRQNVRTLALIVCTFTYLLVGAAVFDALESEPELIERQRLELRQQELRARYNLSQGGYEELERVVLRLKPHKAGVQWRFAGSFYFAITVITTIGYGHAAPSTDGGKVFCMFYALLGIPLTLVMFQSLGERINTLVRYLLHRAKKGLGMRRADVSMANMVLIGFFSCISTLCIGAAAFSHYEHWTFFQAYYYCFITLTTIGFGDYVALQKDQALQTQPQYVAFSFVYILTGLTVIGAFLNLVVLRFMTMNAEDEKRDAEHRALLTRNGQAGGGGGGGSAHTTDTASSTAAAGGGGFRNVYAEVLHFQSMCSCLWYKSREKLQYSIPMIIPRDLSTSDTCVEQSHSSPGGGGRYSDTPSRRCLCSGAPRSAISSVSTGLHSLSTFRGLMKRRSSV
KCNK9 inh = inhibitors of human KCNK9 two-pore domain potassium channel | HEK293 KCNK9, FluxOR thallium flux fluorescence; hits give low values | B-score at 10 µM | 310,000 tested, 1.2% active | Q9NPC2;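 active = ratio B-score over 3 SD below the library mean, with starting fluorescence within 5 SD of its mean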;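 also: negative B-score means less thallium flux so channel inhibition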
hERG protect = compounds protecting human hERG from proarrhythmic drug block. CHO-hERG, FluxOR thallium flux, dofetilide IC70 present. activation (rescue from dofetilide block), less the hit threshold, % at 10 µM. 310,000 tested, 0.51% active. AID 1511;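 active = activation above the mean of controls blocked by dofetilide plus 5 SD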;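 also: thallium influx through hERG after potassium depolarization seen as dye fluorescence rise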
KCNQ1 inh = human KCNQ1 channel inhibition; CHO-K1 KCNQ1, FluxOR thallium flux fluorescence; hits give high values; P51787; B-score at 10 µM; AID 2642; 310,000 tested, 1.3% active;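 active = compounds whose thallium flux B-score, printed positive for inhibition, exceeds three library SD while starting fluorescence stays within three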;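 also: channel opened by potassium depolarization with thallium stimulus after 20 min compound exposure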
* marks the source's active call; other numbers are inactive results; i = inactive; / = no result shown.

SMILES | KCNQ1 pot | KCNK3 block | KCNK9 inh | hERG protect | KCNQ1 inh
Cc1ccc(NC(=O)c2ccccc2OCC(=O)Nc2ccccc2F)cc1S(=O)(=O)N(C)C | / | -9.6* | / | / | /
CN(C)c1ccc2c(c1)OC(N)=C(C#N)C2c1cccc(F)c1 (stereo unspecified) | i | -11* | -6.8* | -21 | i
COc1cccc(C(=O)Nc2ccc(C(=O)c3ccccc3)cc2)c1 | i | i | -7.7* | -9 | i
O=C(Cn1nc(C(=O)O)c2ccccc2c1=O)Nc1ccccc1C(F)(F)F | i | i | i | -4 | i
O=C(Nc1nccs1)c1ccc(COc2ccccc2Br)o1 | i | i | -7.1* | -5 | i
S=C(Nc1ccc(Br)cc1)N1CCn2cccc2C1c1cccnc1 (stereo unspecified) | 22* | i | i | -16 | i
Cc1cc(Cl)c(S(=O)(=O)N/N=C/c2ccc3c(c2)OCO3)c(Cl)c1 | i | i | i | -11 | 10*
Cc1ccc(S(=O)(=O)c2n[nH]n3c2nc(=O)c2ccccc23)cc1 | i | i | i | 8.6* | i
CC(C)S(=O)(=O)C1=NSC2=NC(=O)/C(=C\c3ccc(OC(=O)c4ccco4)cc3)C(=N)N21 | i | i | i | -25 | i
COc1cccc(C(=O)NNC(=O)C(=O)Nc2ccc(OC)cc2OC)c1 | 19* | i | i | 12* | i
CN1CCN(NC(=O)c2cc(S(=O)(=O)Nc3ccc(Cl)cc3)ccc2Cl)CC1 | i | i | i | -9 | i
CCN(CC(=O)Nc1ccc2c(c1)OCCO2)C(=O)COc1ccc(C)cc1 | i | i | i | -3 | i
COc1ccc(C)cc1NC(=O)CN1C(=O)COc2ccc(S(=O)(=O)N3CCOCC3)cc21 | i | i | i | -2 | i
Cc1cc(OCC(=O)N(C)Cc2ccccc2)ccc1Br | i | i | -7.3* | -8 | i
COCCNC(=S)Nc1ccc(Cl)c(Cl)c1 | i | i | i | -11 | 6*
COC(=O)[C@]1(Cc2ccccc2)N[C@H](CN(C)C(C)=O)[C@@H]2C(=O)N(Cc3ccccc3)C(=O)[C@@H]21 | / | i | / | / | /
COc1ccccc1N1CCN(C2CCCN(C(=O)c3ccoc3C)C2)CC1 (stereo unspecified) | i | i | i | -5 | i
Cc1ccc(-c2[nH]c(-c3ccc(C(=O)O)cc3)nc2-c2ccccc2)cc1 | i | i | i | -12 | i
CC(=O)Nc1nc2n(n1)C(c1ccccc1)C=C(c1ccccc1)N2 (stereo unspecified) | i | i | i | -1 | i
O=C(CN1C(=O)NC2(CCCC2)C1=O)NCCc1ccc(F)cc1 | / | i | / | / | /
CC(C)OC(=O)c1cc2c(=O)[nH]c(C(Cl)(Cl)Cl)nc2o1 | i | i | i | 4 | i
CCCCCCCC/C=C\CCCCCCCC(=O)O | i | i | i | 13* | i
CCOC(=O)C1CCN(C(=O)Cn2nc(C)n3nc(-c4ccc(CC)cc4)cc3c2=O)CC1 | i | i | i | -5 | i
C/C(=N\NC(=S)Nc1cccc(C)c1)c1ccco1 | 13* | i | i | 5.8* | i
Cc1ccccc1NS(=O)(=O)c1cc(C(=O)Nc2ccccc2-c2ccccc2)ccc1Cl | i | i | -7.2* | -5 | i
SMILES | KCNQ1 pot | KCNK3 block | KCNK9 inh | hERG protect | KCNQ1 inh
CN1CC=C2C(C#N)=C(N)C(C#N)(C#N)C(c3cccc(Cl)c3Cl)C2C1 (stereo unspecified) | i | i | i | -19 | 6*
COC(=O)COc1cc(OCC(=O)OC)c2c(C)c(Cl)c(=O)oc2c1 | i | i | i | -5 | i
COc1ccc(CNC(=O)c2cc3ccccc3oc2=O)cc1 | i | i | i | -2 | i
CCCCCCCCN1[C@@H](CC(=O)OCC)c2ccc(C(F)(F)F)cc2S1(=O)=O | i | i | i | -2 | 6*
Cc1sc2ncnc(NCC(c3ccco3)N(C)C)c2c1C (stereo unspecified) | i | i | i | 0 | i
Oc1ccccc1N=Nc1nc(-c2ccccc2)c(-c2ccccc2)[nH]1 | i | i | i | -19 | 10*
O=C(Nc1ccccc1Cl)OC1CCCCC1 | i | i | i | -6 | i
Cc1c(Cc2ccccc2)c(=O)oc2cc(OCC(=O)NC(Cc3ccc(Cl)cc3)C(=O)O)ccc12 (stereo unspecified) | i | i | -7.3* | -11 | i
Cc1cc(C)nc(Sc2ccc(/C=C(\C#N)C(=O)Nc3ccccc3)o2)n1 | i | i | i | 2 | i
Cc1ccc(C2=NN(CC(=O)O)C(=O)CC2)cc1 | i | i | i | -5 | i
CN(c1ccccc1)c1nc(N)c([N+](=O)[O-])c(Nc2ccccc2F)n1 | i | i | -6.9* | -3 | i
COc1ccc(-c2[nH]ncc2/C=N\NC(=O)c2ccc(C(C)(C)C)cc2)cc1OC | i | i | i | -8 | 6*
Cc1cn(CC(=O)NCc2ccc3c(c2)OCO3)c(=O)[nH]c1=O | / | i | / | / | /
Cc1ccc(NC(=O)c2sc3ncnc(N4CCN(c5ccccn5)CC4)c3c2C)c(C)c1 | i | i | i | -21 | i
O=C(COC(=O)CC(c1ccccc1)c1ccccc1)Nc1ccc(F)c(F)c1 | i | / | i | -18 | 6*
C/C(=N\NC(=O)c1ccccc1OCCOc1ccccc1)c1ccccc1F | / | -10* | / | / | /
O=S(=O)(Cc1ccccc1)NCC1CCCO1 (stereo unspecified) | i | i | i | 4.7* | i
COCCN(CCOC)Cc1c(O)ccc2c1O/C(=C\c1ccco1)C2=O | i | i | i | -26 | 11*
CCNC(=S)Nc1scc(-c2ccccc2)c1C(=O)OCC | 23* | i | i | 6.0* | i
CCC(CC)C(=O)Nc1cc(C(=O)OC)ccc1C(=O)OC | i | i | i | -4 | i
Cc1cc(C)c(Nc2ncccc2C(=O)O)c(C)c1 | i | i | i | 5.8* | i
COc1ccccc1CNS(=O)(=O)c1ccc(-c2cc(C)no2)cc1 | i | i | i | -10 | i
O=C(COc1ccc([N+](=O)[O-])cc1)N/N=C/c1cc([N+](=O)[O-])ccc1N1CCOCC1 | i | i | i | -3 | i
COc1ccc(C(=O)Nc2ccc(S(=O)(=O)Nc3nccc(C)n3)cc2)cc1[N+](=O)[O-] | i | i | i | -2 | i
O=C(c1ccc(Br)s1)N1CCN(c2ccccn2)CC1 | i | i | i | -6 | i
CCN(C(=O)CSc1nc2cc(Cl)ccc2c(=O)n1CC(C)C)C1CCS(=O)(=O)C1 (stereo unspecified) | i | -11* | i | -14 | i
Cc1nnc(NC(=O)c2sc3nc(-c4cccs4)cc(C(F)(F)F)c3c2N)s1 | i | i | i | -19 | 6*
CC1(C)CC(=O)C2=C(C1)OC(N)=C(C#N)C2c1cc2c(cc1[N+](=O)[O-])OCO2 (stereo unspecified) | i | i | i | -24 | 10*
Cc1ccccc1-n1nc2c(c1NC(=O)C(C)(C)C)CS(=O)(=O)C2 | i | i | i | -2 | i
